Results collected from several papers.
In brackets after ≈: the same amount, converted by molar mass.

CC1CCC2(CC1)SC(C)C(=O)N2NC(=O)c1[nH]c2ccc(Cl)cc2c1-c1ccccc1 (stereo not drawn)
EC50 (Enterovirus B; viral replication, inhibitor; Vero, B4): > 100 µM

C=C1CC[C@H](O)C/C1=C/C=C1\CCC[C@]2(C)[C@@H]([C@H](C)CCCC(C)C)CC[C@@H]12
EC50 (Hepatitis C virus; viral replication, inhibitor, luciferase; GETYPE2A; 5 days, replicon): 8.45 µM

NC(=O)c1ncn([C@@H]2O[C@H](CO)[C@@H](O)[C@H]2O)n1
EC50 (Enterovirus B; viral replication, inhibitor; Vero, B4): > 250 µM

COc1nc(N)nc2c1ncn2[C@@H]1O[C@H](COP(=O)(N[C@@H](C)C(=O)OCC(C)(C)C)Oc2cccc3ccccc23)[C@@H](O)[C@@]1(C)O (stereo partly drawn)
EC90 (Hepatitis C virus; viral replication, inhibitor; GETYPE2A; 96 h, replicon): 0.0128 µM

COC(=O)c1cc(-c2cccc(NC(=O)Nc3cccc(Cl)c3Cl)c2)on1
MIC (Acinetobacter baumannii; microbial growth, broth dilution; BAA1605): > 64 µg/mL

CC1CCCC2(C1)SCC(=O)N2NC(=O)c1[nH]c2ccc(Cl)cc2c1-c1ccccc1 (stereo not drawn)
EC50 (Enterovirus B; viral replication, inhibitor; Vero, B4): > 100 µM

COC(=O)c1cc(-c2cccc(NC(=O)Nc3cccc(C(F)(F)F)c3)c2)on1
MIC (Acinetobacter baumannii; microbial growth, broth dilution; BAA1605): > 64 µg/mL

CC1CCN(CCCN2/C(=C/c3cc[n+](C)c4ccccc34)Sc3ccccc32)CC1.[I-]
MIC (Acinetobacter baumannii; microbial growth, broth dilution; ATCC19606; drug-resistant strain): 16 µg/mL

CC(C)S(=O)(=O)n1c(N)nc2ccc(/C(=N/O)c3ccccc3)cc21
EC50 (Enterovirus B; viral replication, inhibitor; Vero 76, B3): < 0.01 µM

Cc1c(NN=C(C#N)C2=NC(=O)CS2)c(=O)n(-c2ccccc2)n1C
MBC (Acinetobacter baumannii; microbial killing, broth dilution): 0.25 µg/mL (≈ 0.705 µM)

CSc1ccc(/C=C/c2cc(/C=C3\Sc4ccccc4N3CCCN3CCCC3)c3ccccc3[n+]2C)cc1.[I-]
MIC (Acinetobacter baumannii; microbial growth, broth dilution; ATCC19606; drug-resistant strain): 64 µg/mL

CCCC1CCC2(CC1)SCC(=O)N2NC(=O)c1[nH]c2ccc(Cl)cc2c1-c1ccccc1 (stereo not drawn)
EC50 (Enterovirus B; viral replication, inhibitor; Vero, B4): > 100 µM

COC(=O)c1cc(-c2cccc(NC(=O)Nc3cccc(F)c3)c2)on1
MIC (Acinetobacter baumannii; microbial growth, broth dilution; BAA1605): > 64 µg/mL

CC1SC2(CCCC2)N(NC(=O)c2[nH]c3ccc(Cl)cc3c2-c2ccccc2)C1=O (stereo not drawn)
EC50 (Enterovirus B; viral replication, inhibitor; Vero, B4): > 100 µM

C=C1/C(=C\C=C2/CCC[C@]3(C)[C@@H]([C@H](C)CCCC(C)(C)O)CC[C@@H]23)C[C@@H](O)C[C@@H]1O
EC50 (Hepatitis C virus; viral replication, inhibitor, luciferase; BM4-5, GETYPE1B; 72 h, replicon): 3.19 µM

COC(=O)c1cc(-c2cccc(NC(=S)Nc3ccccc3Cl)c2)on1
MIC (Acinetobacter baumannii; microbial growth, broth dilution; BAA1605): > 64 µg/mL

Cc1cc(/C=C2\Sc3ccccc3N2CCCN2CCCCC2)c2ccccc2[n+]1C.[I-]
MIC (Acinetobacter baumannii; microbial growth, broth dilution; ATCC19606; drug-resistant strain): 64 µg/mL

COC(=O)c1cc(-c2cccc(NC(=S)Nc3ccc(OC)cc3)c2)on1
MIC (Acinetobacter baumannii; microbial growth, broth dilution; BAA1605): > 64 µg/mL

C=C1CC[C@H](O)C/C1=C/C=C1\CCC[C@]2(C)[C@@H]([C@H](C)/C=C/[C@H](C)C(C)C)CC[C@@H]12
EC50 (Hepatitis C virus; viral replication, inhibitor, luciferase; GETYPE2A; 72 h, replicon): 14.2 µM

CCCC1CCC2(CC1)SC(C)C(=O)N2NC(=O)c1[nH]c2ccc(Cl)cc2c1-c1ccccc1 (stereo not drawn)
EC50 (Enterovirus B; viral replication, inhibitor; Vero, B4): > 100 µM

COC(=O)c1cc(-c2cccc(NC(=O)Nc3ccc(Cl)cc3)c2)on1
MIC (Acinetobacter baumannii; microbial growth, broth dilution; BAA1605): > 64 µg/mL
